Tests used:
[1] = tested on: SK-OV-3; test: Growth inhibition of human SKOV3 cells after 48 hrs by SRB assay; format: functional; conditions: SK-OV-3, 48 h
[2] = Growth inhibition of human UO31 cells after 48 hrs by SRB assay; format: functional; conditions: UO-31, 48 h
[3] = tested on: CCRF-CEM; test: Growth inhibition of human CCRF-CEM cells after 48 hrs by SRB assay; format: functional
[4] = tested on: SN12C; test: Growth inhibition of human SN12C cells after 48 hrs by SRB assay; format: functional
[5] = tested on: OVCAR-8; test: Growth inhibition of human OVCAR8 cells after 48 hrs by SRB assay; format: functional; conditions: OVCAR-8, 48 h
[6] = tested on: 786-0; test: Growth inhibition of human 786-0 cells after 48 hrs by SRB assay; format: functional; conditions: 786-0, 48 h
[7] = Growth inhibition of human RXF393 cells after 48 hrs by SRB assay; format: functional; conditions: RXF 393, 48 h
[8] = tested on: COLO 205; test: Growth inhibition of human COLO205 cells after 48 hrs by SRB assay; format: functional; conditions: COLO 205, 48 h
[9] = tested on: HCT-15; test: Growth inhibition of human HCT15 cells after 48 hrs by SRB assay; format: functional; conditions: HCT-15, 48 h
[10] = tested on: KM12; test: Growth inhibition of human KM12 cells after 48 hrs by SRB assay; format: functional; conditions: KM12, 48 h
[11] = tested on: Malme-3M; test: Growth inhibition of human MALME-3M cells after 48 hrs by SRB assay; format: functional
[12] = tested on: A498; test: Growth inhibition of human A498 cells after 48 hrs by SRB assay; format: functional; conditions: A498, 48 h
[13] = tested on: NCI-H522; test: Growth inhibition of human NCI-H522 cells after 48 hrs by SRB assay; format: functional; conditions: NCI-H522, 48 h
[14] = tested on: SNB-19; test: Growth inhibition of human SNB19 cells after 48 hrs by SRB assay; format: functional; conditions: SNB-19, 48 h
[15] = tested on: HCT-116; test: Growth inhibition of human HCT116 cells after 48 hrs by SRB assay; format: functional; conditions: HCT-116, 48 h
[16] = tested on: Paracentrotus lividus; test: Antimitotic activity against sea urchin embryo free-swimming blastula model assessed as embryo spinning compound treated at 8 to 10 hrs post-fertilization measured after 0.25 to 20 hrs; format: functional, Blastula stage
[17] = tested on: MOLT-4; test: Growth inhibition of human MOLT4 cells after 48 hrs by SRB assay; format: functional; conditions: MOLT-4, 48 h
[18] = tested on: NCI-H226; test: Growth inhibition of human NCI-H226 cells after 48 hrs by SRB assay; format: functional; conditions: NCI-H226, 48 h
[19] = Growth inhibition of human SF539 cells after 48 hrs by SRB assay; format: functional; conditions: SF-539, 48 h
[20] = Growth inhibition of human EKVX cells after 48 hrs by SRB assay; format: functional
[21] = tested on: HT-29; test: Growth inhibition of human HT-29 cells after 48 hrs by SRB assay; format: functional; conditions: HT-29, 48 h
[22] = tested on: IGROV-1; test: Growth inhibition of human IGROV1 cells after 48 hrs by SRB assay; format: functional; conditions: IGROV-1, 48 h
[23] = tested on: SK-MEL-2; test: Growth inhibition of human SK-MEL-2 cells after 48 hrs by SRB assay; format: functional; conditions: SK-MEL-2, 48 h
[24] = tested on: A549; test: Growth inhibition of human A549 cells after 48 hrs by SRB assay; format: functional; conditions: A549, 48 h
[25] = Growth inhibition of human HCC2998 cells after 48 hrs by SRB assay; format: functional; conditions: HCC 2998, 48 h
[26] = tested on: SR; test: Growth inhibition of human SR cells after 48 hrs by SRB assay; format: functional
[27] = tested on: SK-MEL-5; test: Growth inhibition of human SK-MEL-5 cells after 48 hrs by SRB assay; format: functional; conditions: SK-MEL-5, 48 h
[28] = tested on: SNB-75; test: Growth inhibition of human SNB75 cells after 48 hrs by SRB assay; format: functional; conditions: SNB-75, 48 h
[29] = tested on: LOX IMVI; test: Growth inhibition of human LOXIMVI cells after 48 hrs by SRB assay; format: functional
[30] = tested on: K562; test: Growth inhibition of human K562 cells after 48 hrs by SRB assay; format: functional; conditions: K562, 48 h
[31] = Growth inhibition of human UACC257 cells after 48 hrs by SRB assay; format: functional; conditions: UACC-257, 48 h
[32] = tested on: OVCAR-3; test: Growth inhibition of human OVCAR3 cells after 48 hrs by SRB assay; format: functional; conditions: OVCAR-3, 48 h
[33] = Growth inhibition of human HOP92 cells after 48 hrs by SRB assay; format: functional; conditions: HOP-92, 48 h
[34] = tested on: SF-268; test: Growth inhibition of human SF268 cells after 48 hrs by SRB assay; format: functional; conditions: SF-268, 48 h
[35] = tested on: Paracentrotus lividus; test: Antimitotic activity against sea urchin embryo model assessed as cleavage arrest of fertilized egg compound treated at 8 to 20 mins post-fertilization and 45 to 55 mins prior to first mitotic cycle completion measured 2.5 to 5.5 hrs post-fertilization; format: functional
Summary of the method: (§1)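 Fertilized eggs are exposed 8–20 min after fertilization to 2-fold decreasing concentrations. Stocks are 10 mM in DMSO, then diluted 10-fold in 95% EtOH; final DMSO is at most 0.05% and EtOH at most 1%. Embryos are kept as a monolayer, up to 2000 embryos/mL, in filtered seawater at room temperature. The value is the threshold concentration giving cleavage alteration, embryo death before hatching or full mitotic arrest. Duplicates were run.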

[36] = tested on: NCI-H460; test: Growth inhibition of human NCI-H460 cells after 48 hrs by SRB assay; format: functional; conditions: NCI-H460, 48 h
[37] = tested on: NCI-H23; test: Growth inhibition of human NCI-H23 cells after 48 hrs by SRB assay; format: functional; conditions: NCI-H23, 48 h
[38] = tested on: TK-10; test: Growth inhibition of human TK10 cells after 48 hrs by SRB assay; format: functional; conditions: TK-10, 48 h
[39] = Growth inhibition of human OVCAR4 cells after 48 hrs by SRB assay; format: functional; conditions: OVCAR-4, 48 h
[40] = tested on: M14; test: Growth inhibition of human M14 cells after 48 hrs by SRB assay; format: functional; conditions: M14, 48 h
[41] = tested on: CAKI-1; test: Growth inhibition of human CAKI-1 cells after 48 hrs by SRB assay; format: functional; conditions: CAKI-1, 48 h
[42] = tested on: SK-MEL-28; test: Growth inhibition of human SK-MEL-28 cells after 48 hrs by SRB assay; format: functional; conditions: SK-MEL-28, 48 h
[43] = tested on: SW-620; test: Growth inhibition of human SW620 cells after 48 hrs by SRB assay; format: functional; conditions: SW-620, 48 h
[44] = tested on: UACC-62; test: Growth inhibition of human UACC62 cells after 48 hrs by SRB assay; format: functional; conditions: UACC-62, 48 h
[45] = tested on: SF-295; test: Growth inhibition of human SF295 cells after 48 hrs by SRB assay; format: functional; conditions: SF-295, 48 h
[46] = tested on: NCI-H322M; test: Growth inhibition of human NCI-H322M cells after 48 hrs by SRB assay; format: functional
[47] = tested on: Paracentrotus lividus; test: Antimitotic activity against sea urchin embryo model assessed as cleavage alteration of fertilized egg compound treated at 8 to 20 mins post-fertilization and 45 to 55 mins prior to first mitotic cycle completion measured 2.5 to 5.5 hrs post-fertilization; format: functional; summary of the method: as §1
[48] = tested on: RPMI-8226; test: Growth inhibition of human RPMI8226 cells after 48 hrs by SRB assay; format: functional; conditions: RPMI-8226, 48 h
[49] = tested on: HOP-62; test: Growth inhibition of human HOP62 cells after 48 hrs by SRB assay; format: functional; conditions: HOP-62, 48 h
[50] = Growth inhibition of human OVCAR5 cells after 48 hrs by SRB assay; format: functional; conditions: OVCAR-5, 48 h
[51] = tested on: HL-60(TB); test: Growth inhibition of human HL-60(TB) cells after 48 hrs by SRB assay; format: functional; conditions: HL-60, 48 h
[52] = tested on: ACHN; test: Growth inhibition of human ACHN cells after 48 hrs by SRB assay; format: functional
[53] = tested on: U-251; test: Growth inhibition of human U251 cells after 48 hrs by SRB assay; format: functional; conditions: U-251, 48 h

COc1ccc(/C=C\c2cc(OC)c(OC)c(OC)c2)cc1O [COMBRETASTATIN A4]
GI50 [1]: 59 nM
GI50 [2]: 19 nM
GI50 [3]: 3 nM
GI50 [4]: 6 nM
GI50 [5]: 3 nM
GI50 [6]: 100 nM
GI50 [7]: 2 nM
GI50 [8]: 100 nM
GI50 [9]: 4 nM
GI50 [10]: 5 nM
GI50 [11]: 20 nM
GI50 [12]: 6 nM
GI50 [13]: 2 nM
GI50 [14]: 4 nM
GI50 [15]: 3 nM
EC [16]: 0.05 µM
GI50 [17]: 3 nM
GI50 [18]: 4 nM
GI50 [19]: 3 nM
GI50 [20]: 86 nM
GI50 [21]: 100 nM
GI50 [22]: 15 nM
GI50 [23]: 4 nM
GI50 [24]: 16 nM
GI50 [25]: 63 nM
GI50 [26]: 3 nM
GI50 [27]: 4 nM
GI50 [28]: 8 nM
GI50 [29]: 3 nM
GI50 [30]: 2 nM
GI50 [31]: 3 nM
GI50 [32]: 2 nM
GI50 [33]: 3 nM
GI50 [34]: 6 nM
EC [35]: 0.01 µM
GI50 [36]: 3 nM
GI50 [37]: 3 nM
GI50 [38]: 100 nM
GI50 [39]: 14 nM
GI50 [40]: 3 nM
GI50 [41]: 26 nM
GI50 [42]: 8 nM
GI50 [43]: 3 nM
GI50 [44]: 6 nM
GI50 [45]: 4 nM
GI50 [46]: 7 nM
EC [47]: 0.002 µM
GI50 [48]: 3 nM
GI50 [49]: 3 nM
GI50 [50]: 100 nM
GI50 [51]: 2 nM
GI50 [52]: 6 nM
GI50 [53]: 4 nM
